# Laboratory results from ChEMBL document CHEMBL3108710, “Discovery of a novel class of dimeric Smac mimetics as potent IAP antagonists resulting in a clinical candidate for the treatment of cancer (AZD5582)” (J Med Chem, 2013).
# Calls of active or inactive are those of the source. The rule behind the calls is not given here.
# Columns and labels:
# MDA-MB-231 = assay: Antiproliferative activity against human MDA-MB-231 cells assessed as growth inhibition after 48 hrs by Alamar Blue assay; type: functional; settings: MDA-MB-231, 48 h
# [1] = target: T1, Baculoviral IAP repeat-containing protein 2 (Homo sapiens, UniProt Q13490); assay: Binding affinity to cIAP1 in human MDA-MB-231 cells assessed as induction of protein degradation after 1 hr by ELISA; type: cell-based
# T1 sequence (Q13490 whole entry, the tested form may be a part): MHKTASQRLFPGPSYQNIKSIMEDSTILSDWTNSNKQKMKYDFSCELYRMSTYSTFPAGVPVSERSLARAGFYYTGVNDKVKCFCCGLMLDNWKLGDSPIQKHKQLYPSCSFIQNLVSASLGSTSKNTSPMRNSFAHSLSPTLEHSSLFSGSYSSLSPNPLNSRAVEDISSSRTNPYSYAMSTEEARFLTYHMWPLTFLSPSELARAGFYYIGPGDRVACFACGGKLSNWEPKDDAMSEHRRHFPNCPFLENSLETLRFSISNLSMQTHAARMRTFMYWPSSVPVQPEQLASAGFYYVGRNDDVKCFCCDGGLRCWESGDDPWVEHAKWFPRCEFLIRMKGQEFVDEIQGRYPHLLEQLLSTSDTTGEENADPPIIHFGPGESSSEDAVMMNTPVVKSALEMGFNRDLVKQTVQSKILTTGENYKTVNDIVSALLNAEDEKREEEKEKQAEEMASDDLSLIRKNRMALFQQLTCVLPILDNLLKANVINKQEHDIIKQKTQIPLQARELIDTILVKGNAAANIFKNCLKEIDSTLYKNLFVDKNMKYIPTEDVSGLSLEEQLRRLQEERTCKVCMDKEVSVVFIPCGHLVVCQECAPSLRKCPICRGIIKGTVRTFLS
# [2] = target: T1, Baculoviral IAP repeat-containing protein 2; assay: Displacement of AbuRPFK-5FAM from GST-tagged cIAP1 BIR3 domain (L250 to G350) (unknown origin) after 20 mins by fluorescence polarization assay
# Method in brief: (§1)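 Competitive fluorescence polarization binding assay. Measures displacement of a 5-carboxyfluorescein-tagged synthetic peptide from the AVPI groove of the isolated BIR domain.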
# [3] = target: E3 ubiquitin-protein ligase XIAP (Homo sapiens, UniProt P98170); assay: Displacement of AbuRPFK-5FAM from GST-tagged XIAP BIR3 domain (N252 to E350) (unknown origin) after 20 mins by fluorescence polarization assay; method in brief: as §1
# Sequence of E3 ubiquitin-protein ligase XIAP (P98170 whole entry, the tested form may be a part): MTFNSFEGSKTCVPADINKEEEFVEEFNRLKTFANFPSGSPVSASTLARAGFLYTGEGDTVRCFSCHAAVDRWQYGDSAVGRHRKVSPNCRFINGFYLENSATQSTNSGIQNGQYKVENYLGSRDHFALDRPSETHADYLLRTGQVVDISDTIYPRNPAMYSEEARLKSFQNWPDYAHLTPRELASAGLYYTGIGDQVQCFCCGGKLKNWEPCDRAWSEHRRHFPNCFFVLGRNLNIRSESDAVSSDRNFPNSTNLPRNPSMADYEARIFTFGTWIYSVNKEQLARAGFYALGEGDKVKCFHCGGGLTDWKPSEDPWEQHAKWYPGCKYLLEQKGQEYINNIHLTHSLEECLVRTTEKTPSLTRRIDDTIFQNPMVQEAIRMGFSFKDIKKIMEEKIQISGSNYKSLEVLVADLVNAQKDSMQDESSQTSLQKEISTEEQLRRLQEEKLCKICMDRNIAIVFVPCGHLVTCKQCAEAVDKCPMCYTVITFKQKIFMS
# [4] = Fraction unbound in human plasma at 10 uM by equilibrium dialysis method; type: ADME, cell-free
# [5] = Aqueous equilibrium solubility of compound in phosphate buffer at pH 7.4 after 24 hrs by HPLC-UV analysis; type: physicochemical
# [6] = Elimination half life in Han Wistar rat at 0.2 mg/kg, iv by LC-MS/MS analysis; type: ADME, organism-based; design: dose 0.2 mg/kg, route intravenous; settings: in vivo, read-out: beta t1/2 (converted)
# Method in brief: (§2)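 Rat PK after a single intravenous bolus. Parameters derived from plasma levels: total plasma clearance, steady-state volume of distribution, half-life and AUC.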
# [7] = Total plasma clearance in Han Wistar rat at 0.2 mg/kg, iv by LC-MS/MS analysis; type: ADME, organism-based; design: dose 0.2 mg/kg, route intravenous; method in brief: as §2
# [8] = Volume of distribution at steady state in Han Wistar rat at 0.2 mg/kg, iv by LC-MS/MS analysis; type: ADME, organism-based; design: dose 0.2 mg/kg, route intravenous; settings: in vivo, read-out: Vdss; method in brief: as §2
# [9] = AUC in Han Wistar rat at 0.2 mg/kg, iv by LC-MS/MS analysis; type: ADME, organism-based; design: dose 0.2 mg/kg, route intravenous; settings: plasma; method in brief: as §2
structure (smiles),measurement,setting,value
CN[C@@H](C)C(=O)N[C@H](C(=O)N1CCC[C@H]1C(=O)N[C@@H]1c2ccccc2CC[C@@H]1OCC#CC#CCO[C@H]1CCc2ccccc2[C@H]1NC(=O)[C@@H]1CCCN1C(=O)[C@@H](NC(=O)[C@H](C)NC)C(C)(C)C)C(C)(C)C,GI50,MDA-MB-231,97 nM
same,EC50,[1],4 nM
CN[C@@H](C)C(=O)N[C@H](C(=O)N1CCC[C@H]1C(=O)N[C@H]1c2ccccc2C[C@H]1OCC#CC#CCO[C@@H]1Cc2ccccc2[C@@H]1NC(=O)[C@@H]1CCCN1C(=O)[C@@H](NC(=O)[C@H](C)NC)C1CCN(C(C)=O)CC1)C1CCN(C(C)=O)CC1,GI50,MDA-MB-231,76 nM
same,EC50,[1],> 370 nM
CN[C@@H](C)C(=O)N[C@H](C(=O)N1CCC[C@H]1C(=O)N[C@@H]1c2ccccc2CC[C@H]1OCC#CC#CCO[C@@H]1CCc2ccccc2[C@H]1NC(=O)[C@@H]1CCCN1C(=O)[C@@H](NC(=O)[C@H](C)NC)C(C)(C)C)C(C)(C)C,GI50,MDA-MB-231,61 nM
same,EC50,[1],2 nM
C#CCO[C@H]1CCc2ccccc2[C@@H]1NC(=O)[C@@H]1CCCN1C(=O)[C@@H](NC(=O)[C@H](C)NC)C(C)(C)C,GI50,MDA-MB-231,45 nM
same,IC50,[2],14 nM
same,EC50,[1],10 nM
same,IC50,[3],95 nM
CN[C@@H](C)C(=O)N[C@H](C(=O)N1CCC[C@H]1C(=O)N[C@H]1c2ccccc2C[C@H]1NC(=O)CCCCCCCCC(=O)N[C@@H]1Cc2ccccc2[C@@H]1NC(=O)[C@@H]1CCCN1C(=O)[C@@H](NC(=O)[C@H](C)NC)C1CCCCC1)C1CCCCC1,GI50,MDA-MB-231,0.2 nM
same,inhibition,[2],Active
same,EC50,[1],3 nM
CN[C@@H](C)C(=O)N[C@@H](CCCCN)C(=O)N1CCC[C@H]1C(=O)N[C@H]1c2ccccc2C[C@H]1OCC#CC#CCO[C@@H]1Cc2ccccc2[C@@H]1NC(=O)[C@@H]1CCCN1C(=O)[C@H](CCCCN)NC(=O)[C@H](C)NC,GI50,MDA-MB-231,> 370 nM
same,EC50,[1],> 370 nM
CN[C@@H](C)C(=O)N[C@H](C(=O)N1CSC[C@H]1C(=O)N[C@H]1c2ccccc2C[C@H]1OCC#CC#CCO[C@@H]1Cc2ccccc2[C@@H]1NC(=O)[C@@H]1CSCN1C(=O)[C@@H](NC(=O)[C@H](C)NC)C(C)(C)C)C(C)(C)C,GI50,MDA-MB-231,0.1 nM
same,EC50,[1],0.5 nM
same,fraction unbound at 10 µM,[4],0.107
same,solubility thermodynamic at 24 h,[5],268 µM
CN[C@@H](C)C(=O)N[C@H](C(=O)N1CCC[C@H]1C(=O)N[C@H]1c2ccccc2CC[C@H]1OCC#CC#CCO[C@@H]1CCc2ccccc2[C@@H]1NC(=O)[C@@H]1CCCN1C(=O)[C@@H](NC(=O)[C@H](C)NC)C(C)(C)C)C(C)(C)C,GI50,MDA-MB-231,0.1 nM
same,half-life,[6],30 min
same,clearance,[7],111 mL/min/kg
same,EC50,[1],0.2 nM
same,Vd,[8],1.9 L/kg
same,solubility thermodynamic at 24 h,[5],> 1000 µM
same,AUC,[9],30 ng·h/mL
CN[C@@H](C)C(=O)N[C@H](C(=O)N1CCC[C@H]1C(=O)N[C@H]1c2ccccc2C[C@H]1NC(=O)c1ccc(-c2ccc(C(=O)N[C@@H]3Cc4ccccc4[C@@H]3NC(=O)[C@@H]3CCCN3C(=O)[C@@H](NC(=O)[C@H](C)NC)C3CCCCC3)cc2)cc1)C1CCCCC1,GI50,MDA-MB-231,0.6 nM
same,inhibition,[2],Active
same,EC50,[1],15 nM
CN[C@@H](C)C(=O)N[C@H](C(=O)N1CCC[C@H]1C(=O)N[C@H]1c2ccccc2C[C@H]1OCC#CC#CCO[C@@H]1Cc2ccccc2[C@@H]1NC(=O)[C@@H]1CCCN1C(=O)[C@@H](NC(=O)[C@H](C)NC)C(C)C)C(C)C,GI50,MDA-MB-231,0.4 nM
same,half-life,[6],96 min
same,clearance,[7],44 mL/min/kg
same,EC50,[1],2 nM
same,Vd,[8],2.3 L/kg
same,AUC,[9],76 ng·h/mL
C#CCO[C@@H]1CCc2ccccc2[C@H]1NC(=O)[C@@H]1CCCN1C(=O)[C@@H](NC(=O)[C@H](C)NC)C(C)(C)C,GI50,MDA-MB-231,2190 nM
same,IC50,[2],290 nM
same,EC50,[1],> 370 nM
same,IC50,[3],1310 nM
C#CCO[C@@H]1CCc2ccccc2[C@@H]1NC(=O)[C@@H]1CCCN1C(=O)[C@@H](NC(=O)[C@H](C)NC)C(C)(C)C,GI50,MDA-MB-231,16 nM
same,IC50,[2],10 nM
same,EC50,[1],4 nM
same,IC50,[3],19 nM
C#CCO[C@H]1CCc2ccccc2[C@H]1NC(=O)[C@@H]1CCCN1C(=O)[C@@H](NC(=O)[C@H](C)NC)C(C)(C)C,GI50,MDA-MB-231,192 nM
same,IC50,[2],40 nM
same,EC50,[1],126 nM
same,IC50,[3],600 nM
CN[C@@H](C)C(=O)N[C@H](C(=O)N1[C@H](C(=O)N[C@H]2c3ccccc3C[C@H]2OCC#CC#CCO[C@@H]2Cc3ccccc3[C@@H]2NC(=O)[C@@H]2C[C@@H]3C[C@@H]3N2C(=O)[C@@H](NC(=O)[C@H](C)NC)C2CCCCC2)C[C@@H]2C[C@@H]21)C1CCCCC1,GI50,MDA-MB-231,0.1 nM
same,EC50,[1],0.1 nM
same,fraction unbound at 10 µM,[4],< 0.01
same,solubility thermodynamic at 24 h,[5],48 µM
CN[C@@H](C)C(=O)N[C@H](C(=O)N1CC=C[C@H]1C(=O)N[C@H]1c2ccccc2C[C@H]1OCC#CC#CCO[C@@H]1Cc2ccccc2[C@@H]1NC(=O)[C@@H]1C=CCN1C(=O)[C@@H](NC(=O)[C@H](C)NC)C1CCCCC1)C1CCCCC1,GI50,MDA-MB-231,0.1 nM
same,EC50,[1],0.3 nM
same,fraction unbound at 10 µM,[4],0.029
same,solubility thermodynamic at 24 h,[5],77 µM
CN[C@@H](C)C(=O)N[C@H](C(=O)N1CSC2(CC2)[C@H]1C(=O)N[C@H]1c2ccccc2C[C@H]1OCC#CC#CCO[C@@H]1Cc2ccccc2[C@@H]1NC(=O)[C@H]1N(C(=O)[C@@H](NC(=O)[C@H](C)NC)C2CCCCC2)CSC12CC2)C1CCCCC1,GI50,MDA-MB-231,< 0.1 nM
same,EC50,[1],0.6 nM
same,fraction unbound at 10 µM,[4],< 0.01
same,solubility thermodynamic at 24 h,[5],< 1 µM
CN[C@@H](C)C(=O)N[C@H](C(=O)N1CCC[C@H]1C(=O)N[C@@H]1CCN(CC#CC#CCN2CC[C@@H](NC(=O)[C@@H]3CCCN3C(=O)[C@@H](NC(=O)[C@H](C)NC)C3CCCCC3)c3ccccc32)c2ccccc21)C1CCCCC1,GI50,MDA-MB-231,0.1 nM
same,half-life,[6],36 min
same,clearance,[7],68 mL/min/kg
same,EC50,[1],0.2 nM
same,Vd,[8],1.2 L/kg
same,AUC,[9],40 ng·h/mL
CN[C@@H](C)C(=O)N[C@H](C(=O)N1CCC[C@H]1C(=O)N[C@H]1c2ccccc2C[C@H]1OCC#CC#CCO[C@@H]1Cc2ccccc2[C@@H]1NC(=O)[C@@H]1CCCN1C(=O)[C@@H](NC(=O)[C@H](C)NC)C1CCNCC1)C1CCNCC1,GI50,MDA-MB-231,> 370 nM
same,EC50,[1],> 370 nM
CN[C@@H](C)C(=O)N[C@H](C(=O)N1CCC[C@H]1C(=O)NC1(C(=O)NCC#CC#CCNC(=O)C2(NC(=O)[C@@H]3CCCN3C(=O)[C@@H](NC(=O)[C@H](C)NC)C3CCCCC3)Cc3ccccc3C2)Cc2ccccc2C1)C1CCCCC1,GI50,MDA-MB-231,13 nM
same,EC50,[1],5 nM
CN[C@@H](C)C(=O)N[C@H](C(=O)N1CSC[C@H]1C(=O)N[C@H]1c2ccccc2C[C@H]1OCC#CC#CCO[C@@H]1Cc2ccccc2[C@@H]1NC(=O)[C@@H]1CSCN1C(=O)[C@@H](NC(=O)[C@H](C)NC)C1CCCCC1)C1CCCCC1,GI50,MDA-MB-231,0.1 nM
same,EC50,[1],0.2 nM
same,fraction unbound at 10 µM,[4],0.011
same,solubility thermodynamic at 24 h,[5],< 1 µM
CN[C@@H](C)C(=O)N[C@H](C(=O)N1CCC[C@H]1C(=O)N[C@H]1c2ccccc2C[C@@H]1OCC#CC#CCO[C@H]1Cc2ccccc2[C@@H]1NC(=O)[C@@H]1CCCN1C(=O)[C@@H](NC(=O)[C@H](C)NC)C1CCCCC1)C1CCCCC1,GI50,MDA-MB-231,< 0.1 nM
same,EC50,[1],0.2 nM
CN[C@@H](C)C(=O)N[C@H](C(=O)N1CCC[C@H]1C(=O)N[C@H]1c2ccccc2CC[C@@H]1OCC#CC#CCO[C@H]1CCc2ccccc2[C@@H]1NC(=O)[C@@H]1CCCN1C(=O)[C@@H](NC(=O)[C@H](C)NC)C(C)(C)C)C(C)(C)C,GI50,MDA-MB-231,0.3 nM
same,EC50,[1],0.6 nM
CN[C@@H](C)C(=O)N[C@H](C(=O)N1CCC[C@H]1C(=O)N[C@H]1c2ccccc2C[C@H]1OCC#CC#CCO[C@@H]1Cc2ccccc2[C@@H]1NC(=O)[C@@H]1CCCN1C(=O)[C@@H](NC(=O)[C@H](C)NC)C1CCN(CCO)CC1)C1CCN(CCO)CC1,GI50,MDA-MB-231,> 370 nM
same,EC50,[1],> 370 nM
